We go through five compounds from ChEMBL document CHEMBL1770143, “Biological evaluation of 3'-O-alkylated analogs of salacinol, the role of hydrophobic alkyl group at 3' position in the side chain on the α-glucosidase inhibitory activity” (Bioorg Med Chem Lett, 2011).

Molecules are shown by their SMILES.

Experiment [1] addresses T1, Sucrase-isomaltase, intestinal (Rattus norvegicus, UniProt P23739). Nature of the experiment: Inhibition of rat small intestinal isomaltase after 30 mins by glucose-oxidase method. In outline: (§1)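 Enzyme source was rat small-intestinal brush border membrane vesicles suspended in 0.1 M maleate buffer, pH 6.0. Substrate solutions, prior to mixing, were maltose 74 mM (maltase), sucrose 74 mM (sucrase) and isomaltose 7.4 mM (isomaltase). Substrate, inhibitor and enzyme were incubated at 37 °C for 30 min, then stopped by 2 min boiling. Released glucose was measured by glucose oxidase. Final DMSO was 2.5%.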

In experiment [2] the target is T1, Sucrase-isomaltase, intestinal. Description: Inhibition of rat small intestinal sucrase after 30 mins by glucose-oxidase method. An outline of the steps:
as §1

The target is the same in experiment [3]. Description: Competitive inhibition of rat intestinal isomaltase.
Experiment [4] shares this target. Description: Competitive inhibition of rat intestinal sucrase.

T1 sequence (P23739 1-1013 limits assumed): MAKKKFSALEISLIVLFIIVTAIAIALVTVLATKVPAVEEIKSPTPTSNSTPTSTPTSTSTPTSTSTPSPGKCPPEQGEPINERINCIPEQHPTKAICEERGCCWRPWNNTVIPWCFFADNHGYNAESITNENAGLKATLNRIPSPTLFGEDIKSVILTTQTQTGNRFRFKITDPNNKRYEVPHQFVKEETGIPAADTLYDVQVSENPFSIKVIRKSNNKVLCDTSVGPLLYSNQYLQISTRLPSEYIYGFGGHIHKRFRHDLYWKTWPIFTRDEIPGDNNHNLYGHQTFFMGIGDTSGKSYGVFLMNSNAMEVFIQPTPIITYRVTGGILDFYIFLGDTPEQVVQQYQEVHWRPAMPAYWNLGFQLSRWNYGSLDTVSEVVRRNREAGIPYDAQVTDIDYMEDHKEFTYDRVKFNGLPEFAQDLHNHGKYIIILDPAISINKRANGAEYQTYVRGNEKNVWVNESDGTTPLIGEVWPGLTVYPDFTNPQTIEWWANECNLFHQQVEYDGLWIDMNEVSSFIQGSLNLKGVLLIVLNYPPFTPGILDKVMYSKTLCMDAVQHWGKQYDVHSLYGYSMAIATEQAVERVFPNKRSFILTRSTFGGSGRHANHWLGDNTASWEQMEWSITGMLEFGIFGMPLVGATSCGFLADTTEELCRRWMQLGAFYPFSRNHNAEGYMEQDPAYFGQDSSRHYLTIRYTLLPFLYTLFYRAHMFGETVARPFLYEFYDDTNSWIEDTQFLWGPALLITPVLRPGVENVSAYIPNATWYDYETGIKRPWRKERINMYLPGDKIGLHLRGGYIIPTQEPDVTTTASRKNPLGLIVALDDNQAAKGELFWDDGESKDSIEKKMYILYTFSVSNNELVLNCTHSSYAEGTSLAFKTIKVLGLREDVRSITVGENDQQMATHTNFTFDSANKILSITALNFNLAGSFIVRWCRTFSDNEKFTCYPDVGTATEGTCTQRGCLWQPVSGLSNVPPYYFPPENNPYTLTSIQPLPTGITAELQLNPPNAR
T1 sequence (P23739 1014-1841 limits assumed): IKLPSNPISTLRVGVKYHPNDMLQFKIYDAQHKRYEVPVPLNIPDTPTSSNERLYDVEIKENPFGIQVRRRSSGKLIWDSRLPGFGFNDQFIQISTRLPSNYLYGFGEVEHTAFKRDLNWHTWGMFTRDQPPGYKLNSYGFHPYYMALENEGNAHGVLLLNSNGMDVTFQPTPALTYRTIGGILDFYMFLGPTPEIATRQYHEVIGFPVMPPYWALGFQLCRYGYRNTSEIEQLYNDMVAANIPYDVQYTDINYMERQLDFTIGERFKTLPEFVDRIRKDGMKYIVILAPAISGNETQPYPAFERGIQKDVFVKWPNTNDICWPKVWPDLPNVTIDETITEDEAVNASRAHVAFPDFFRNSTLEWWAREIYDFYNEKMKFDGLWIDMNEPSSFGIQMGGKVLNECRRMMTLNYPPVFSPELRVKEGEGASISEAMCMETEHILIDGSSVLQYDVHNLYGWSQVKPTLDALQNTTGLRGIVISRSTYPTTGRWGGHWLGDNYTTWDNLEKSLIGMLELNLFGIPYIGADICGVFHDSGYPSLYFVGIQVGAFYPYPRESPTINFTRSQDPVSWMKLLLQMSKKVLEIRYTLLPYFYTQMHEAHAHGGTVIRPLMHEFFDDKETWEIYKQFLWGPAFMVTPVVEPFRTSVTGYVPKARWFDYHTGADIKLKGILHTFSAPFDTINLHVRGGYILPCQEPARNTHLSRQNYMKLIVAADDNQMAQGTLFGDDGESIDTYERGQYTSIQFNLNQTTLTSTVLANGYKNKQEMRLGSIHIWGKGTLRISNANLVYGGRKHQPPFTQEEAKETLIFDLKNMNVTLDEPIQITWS

Broadly, the IC50 is the concentration needed to halve the response being measured. Lower therefore signals inhibition by little substance. Regarding `CO[C@@H](CO)[C@H](O)C[S+]1C[C@@H](O)[C@H](O)[C@H]1CO` (single isomer, unassigned), the IC50 in experiment [1] came to 390 nM; in experiment [2], 460 nM.

For the compound `CCO[C@@H](CO)[C@H](O)C[S+]1C[C@@H](O)[C@H](O)[C@H]1CO` (single isomer, unassigned), the results for the IC50 in experiment [1] and in experiment [2] were 270 nM and 120 nM, respectively.

Turning to `CCCCCCCCCCCCCO[C@@H](CO)[C@H](O)C[S+]1C[C@@H](O)[C@H](O)[C@H]1CO` (single isomer, unassigned), the results for the 50% inhibitory concentration (IC50) in experiment [1] and in experiment [2] were 950 nM and 1300 nM, respectively.

As to `OC[C@H](OCc1ccccc1)[C@H](O)C[S+]1C[C@@H](O)[C@H](O)[C@H]1CO` (single isomer, unassigned), half-maximal inhibition in experiment [2] (IC50) required 320 nM.

In general, Ki refers to the dissociation constant of the complex between target and ligand, obtained from inhibition or displacement. Consider `O=S(=O)([O-])O[C@@H](CO)[C@H](O)C[S@+]1C[C@@H](O)[C@H](O)[C@H]1CO` [SALACINOL], for which the values for the inhibition constant Ki in experiment [3] and in experiment [4] were 1410 nM and 957 nM, respectively.
